{
  "source": "ChEMBL document CHEMBL3872212",
  "about": "“Synthesis, antimicrobial activity and advances in structure-activity relationships (SARs) of novel tri-substituted thiazole derivatives” (2016)",
  "type_in_all_cases": "functional",
  "key": {"[1]": {"test_system": "Bacillus spizizenii", "experiment": "Antibacterial activity against Bacillus subtilis ATCC 6633 at 200 ug/mL measured after 24 hrs by filter paper disc method", "conditions": "ATCC 6633, 24 h, read-out: DIZ"}, "[2]": {"test_system": "Staphylococcus aureus", "experiment": "Antibacterial activity against Staphylococcus aureus ATCC 19433 at 200 ug/mL measured after 24 hrs by filter paper disc method", "conditions": "ATCC 19433, 24 h, read-out: DIZ"}, "[3]": {"test_system": "Escherichia coli", "experiment": "Antibacterial activity against Escherichia coli ATCC 8739 at 200 ug/mL measured after 24 hrs by filter paper disc method", "conditions": "ATCC 8739, 24 h, read-out: DIZ"}, "[4]": {"test_system": "Proteus vulgaris", "experiment": "Antibacterial activity against Proteus vulgaris […] at 200 ug/mL measured after 24 hrs by filter paper disc method", "conditions": "read-out: DIZ"}, "[5]": {"test_system": "Aspergillus flavus", "experiment": "Antifungal activity against Aspergillus flavus MTCC 1884 at 200 ug/mL incubated at 4 degC for 24 hrs followed by subsequent incubation at 37.5 degC for 3 days by poisoned food method", "conditions": "read-out: DIZ"}, "[6]": {"test_system": "Aspergillus niger", "experiment": "Antifungal activity against Aspergillus niger MTCC 1881 at 200 ug/mL incubated at 4 degC for 24 hrs followed by subsequent incubation at 37.5 degC for 3 days by poisoned food method", "conditions": "read-out: DIZ"}, "[7]": {"test_system": "Bacillus spizizenii", "experiment": "Antibacterial activity against Bacillus subtilis ATCC 6633 measured after 24 hrs by broth dilution method", "procedure,_shortened": "(§1)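 MIC is the lowest concentration that arrests growth of the organism.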"}, "[8]": {"test_system": "Staphylococcus aureus", "experiment": "Antibacterial activity against Staphylococcus aureus ATCC 19433 measured after 24 hrs by broth dilution method", "procedure,_shortened": "as §1"}, "[9]": {"test_system": "Escherichia coli", "experiment": "Antibacterial activity against Escherichia coli ATCC 8739 measured after 24 hrs by broth dilution method", "procedure,_shortened": "as §1"}, "[10]": {"test_system": "Proteus vulgaris", "experiment": "Antibacterial activity against Proteus vulgaris […] measured after 24 hrs by broth dilution method", "procedure,_shortened": "as §1"}, "[11]": {"test_system": "Aspergillus niger", "experiment": "Antifungal activity against Aspergillus niger MTCC 1881 measured after 2 days by broth dilution method", "procedure,_shortened": "as §1"}, "[12]": {"test_system": "Bacillus spizizenii", "experiment": "Bactericidal activity against Bacillus subtilis ATCC 6633 measured after 24 hrs by broth dilution method", "procedure,_shortened": "(§2)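 MBC/MFC is found by further steps carried out once the MIC has been determined.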"}, "[13]": {"test_system": "Staphylococcus aureus", "experiment": "Bactericidal activity against Staphylococcus aureus ATCC 19433 measured after 24 hrs by broth dilution method", "procedure,_shortened": "as §2"}, "[14]": {"test_system": "Escherichia coli", "experiment": "Bactericidal activity against Escherichia coli ATCC 8739 measured after 24 hrs by broth dilution method", "procedure,_shortened": "as §2"}, "[15]": {"test_system": "Proteus vulgaris", "experiment": "Bactericidal activity against Proteus vulgaris […] measured after 24 hrs by broth dilution method", "procedure,_shortened": "as §2"}, "[16]": {"test_system": "Aspergillus niger", "experiment": "Fungicidal activity against Aspergillus niger MTCC 1881 measured after 2 days by broth dilution method", "procedure,_shortened": "as §2"}, "[17]": {"test_system": "Aspergillus flavus", "experiment": "Fungicidal activity against Aspergillus flavus MTCC 1884 measured after 2 days by broth dilution method", "procedure,_shortened": "as §2"}, "[18]": {"test_system": "Staphylococcus aureus", "experiment": "Ratio of MBC to MIC for Staphylococcus aureus ATCC 19433"}, "[19]": {"test_system": "Proteus vulgaris", "experiment": "Ratio of MBC to MIC for Proteus vulgaris […]"}, "[20]": {"test_system": "Aspergillus flavus", "experiment": "Antifungal activity against Aspergillus flavus MTCC 1884 measured after 2 days by broth dilution method", "procedure,_shortened": "as §1"}, "[21]": {"test_system": "Bacillus spizizenii", "experiment": "Ratio of MBC to MIC for Bacillus subtilis ATCC 6633"}, "[22]": {"test_system": "Escherichia coli", "experiment": "Ratio of MBC to MIC for Escherichia coli ATCC 8739"}, "[23]": {"test_system": "Aspergillus niger", "experiment": "Ratio of MFC to MIC for Aspergillus niger MTCC 1881"}, "[24]": {"test_system": "Aspergillus flavus", "experiment": "Ratio of MFC to MIC for Aspergillus flavus MTCC 1884"}},
  "data": [
    {"smiles": "Cc1nc(-c2ccc(-c3ccc(F)c(C)c3)cc2)c(C)s1", "values": [
      {"measurement": "zone of inhibition at 200 µg/mL", "setting": "[1]", "result": 14.6, "unit": "mm"},
      {"measurement": "zone of inhibition at 200 µg/mL", "setting": "[2]", "result": 16.4, "unit": "mm"},
      {"measurement": "zone of inhibition at 200 µg/mL", "setting": "[3]", "result": 18.1, "unit": "mm"},
      {"measurement": "zone of inhibition at 200 µg/mL", "setting": "[4]", "result": 15.2, "unit": "mm"},
      {"measurement": "zone of inhibition at 200 µg/mL", "setting": "[5]", "result": 5.63, "unit": "mm"}
    ]},
    {"smiles": "COc1ccc(-c2ccc(-c3nc(C)sc3C)cc2)cc1OC", "values": [
      {"measurement": "zone of inhibition at 200 µg/mL", "setting": "[1]", "result": 22, "unit": "mm"},
      {"measurement": "zone of inhibition at 200 µg/mL", "setting": "[2]", "result": 24.1, "unit": "mm"},
      {"measurement": "zone of inhibition at 200 µg/mL", "setting": "[3]", "result": 25.6, "unit": "mm"},
      {"measurement": "zone of inhibition at 200 µg/mL", "setting": "[4]", "result": 20.9, "unit": "mm"},
      {"measurement": "zone of inhibition at 200 µg/mL", "setting": "[6]", "result": 22.5, "unit": "mm"},
      {"measurement": "zone of inhibition at 200 µg/mL", "setting": "[5]", "result": 24.2, "unit": "mm"},
      {"measurement": "MIC", "setting": "[7]", "result": 12.5, "unit": "µg/mL"},
      {"measurement": "MIC", "setting": "[8]", "result": 25, "unit": "µg"},
      {"measurement": "MIC", "setting": "[9]", "result": 50, "unit": "µg"},
      {"measurement": "MIC", "setting": "[10]", "result": 25, "unit": "µg"},
      {"measurement": "MIC", "setting": "[11]", "result": 25, "unit": "µg"},
      {"measurement": "MBC", "setting": "[12]", "result": 100, "unit": "µg"},
      {"measurement": "MBC", "setting": "[13]", "result": 50, "unit": "µg"},
      {"measurement": "MBC", "setting": "[14]", "result": 200, "unit": "µg"},
      {"measurement": "MBC", "setting": "[15]", "result": 100, "unit": "µg"},
      {"measurement": "MFC", "setting": "[16]", "result": 100, "unit": "µg"},
      {"measurement": "MFC", "setting": "[17]", "result": 200, "unit": "µg"},
      {"measurement": "Ratio", "setting": "[18]", "result": 2},
      {"measurement": "Ratio", "setting": "[19]", "result": 2}
    ]},
    {"smiles": "COc1cccc(-c2ccc(-c3nc(C)sc3C)cc2)c1", "values": [
      {"measurement": "zone of inhibition at 200 µg/mL", "setting": "[1]", "result": 15.2, "unit": "mm"},
      {"measurement": "zone of inhibition at 200 µg/mL", "setting": "[2]", "result": 17.5, "unit": "mm"},
      {"measurement": "zone of inhibition at 200 µg/mL", "setting": "[3]", "result": 19.2, "unit": "mm"},
      {"measurement": "zone of inhibition at 200 µg/mL", "setting": "[4]", "result": 18.8, "unit": "mm"},
      {"measurement": "zone of inhibition at 200 µg/mL", "setting": "[6]", "result": 6.32, "unit": "mm"},
      {"measurement": "zone of inhibition at 200 µg/mL", "setting": "[5]", "result": 9.11, "unit": "mm"}
    ]},
    {"smiles": "CC(=O)N1CCN(c2ccc(OCC3COC(Cn4ccnc4)(c4ccc(Cl)cc4Cl)O3)cc2)CC1", "note": "(configuration not stated) [KETOCONAZOLE]", "values": [
      {"measurement": "zone of inhibition at 200 µg/mL", "setting": "[6]", "result": 25.4, "unit": "mm"},
      {"measurement": "zone of inhibition at 200 µg/mL", "setting": "[5]", "result": 28.4, "unit": "mm"},
      {"measurement": "MIC", "setting": "[11]", "result": 6.25, "unit": "µg"},
      {"measurement": "MIC", "setting": "[20]", "result": 12.5, "unit": "µg/mL"}
    ]},
    {"smiles": "Cc1nc(-c2ccc(-c3ccc(CO)cc3)cc2)c(C)s1", "values": [
      {"measurement": "zone of inhibition at 200 µg/mL", "setting": "[1]", "result": 20, "unit": "mm"},
      {"measurement": "zone of inhibition at 200 µg/mL", "setting": "[2]", "result": 21.6, "unit": "mm"},
      {"measurement": "zone of inhibition at 200 µg/mL", "setting": "[3]", "result": 23.8, "unit": "mm"},
      {"measurement": "zone of inhibition at 200 µg/mL", "setting": "[4]", "result": 17.6, "unit": "mm"},
      {"measurement": "zone of inhibition at 200 µg/mL", "setting": "[6]", "result": 14.5, "unit": "mm"},
      {"measurement": "zone of inhibition at 200 µg/mL", "setting": "[5]", "result": 17.1, "unit": "mm"},
      {"measurement": "MIC", "setting": "[8]", "result": 12.5, "unit": "µg"},
      {"measurement": "MIC", "setting": "[9]", "result": 25, "unit": "µg"},
      {"measurement": "MIC", "setting": "[10]", "result": 100, "unit": "µg"},
      {"measurement": "MIC", "setting": "[11]", "result": 25, "unit": "µg"},
      {"measurement": "MIC", "setting": "[20]", "result": 25, "unit": "µg/mL"},
      {"measurement": "MBC", "setting": "[12]", "result": 100, "unit": "µg"},
      {"measurement": "MBC", "setting": "[13]", "result": ">200", "unit": "µg"},
      {"measurement": "MBC", "setting": "[14]", "result": 100, "unit": "µg"},
      {"measurement": "MBC", "setting": "[15]", "result": ">200", "unit": "µg"},
      {"measurement": "MFC", "setting": "[16]", "result": 200, "unit": "µg"},
      {"measurement": "MFC", "setting": "[17]", "result": 100, "unit": "µg"},
      {"measurement": "Ratio", "setting": "[21]", "result": ">2"},
      {"measurement": "Ratio", "setting": "[18]", "result": ">2"},
      {"measurement": "Ratio", "setting": "[22]", "result": ">2"},
      {"measurement": "Ratio", "setting": "[19]", "result": ">2"},
      {"measurement": "Ratio", "setting": "[23]", "result": ">2"},
      {"measurement": "Ratio", "setting": "[24]", "result": ">2"}
    ]},
    {"smiles": "Cc1nc(-c2ccc(-c3ccc(C(F)(F)F)cc3)cc2)c(C)s1", "values": [
      {"measurement": "zone of inhibition at 200 µg/mL", "setting": "[1]", "result": 5.37, "unit": "mm"},
      {"measurement": "zone of inhibition at 200 µg/mL", "setting": "[2]", "result": 7.86, "unit": "mm"},
      {"measurement": "zone of inhibition at 200 µg/mL", "setting": "[3]", "result": 8.7, "unit": "mm"},
      {"measurement": "zone of inhibition at 200 µg/mL", "setting": "[4]", "result": 6.91, "unit": "mm"}
    ]},
    {"smiles": "Cc1nc(-c2ccc(-c3ccc(I)cc3)cc2)c(C)s1", "values": [
      {"measurement": "zone of inhibition at 200 µg/mL", "setting": "[1]", "result": 12.1, "unit": "mm"},
      {"measurement": "zone of inhibition at 200 µg/mL", "setting": "[2]", "result": 14.8, "unit": "mm"},
      {"measurement": "zone of inhibition at 200 µg/mL", "setting": "[3]", "result": 16.2, "unit": "mm"},
      {"measurement": "zone of inhibition at 200 µg/mL", "setting": "[4]", "result": 15.1, "unit": "mm"},
      {"measurement": "zone of inhibition at 200 µg/mL", "setting": "[6]", "result": 8, "unit": "mm"},
      {"measurement": "zone of inhibition at 200 µg/mL", "setting": "[5]", "result": 9.57, "unit": "mm"}
    ]}
  ]
}
